This is an account of results in ChEMBL document CHEMBL1153465, “C5-Modified nucleosides exhibiting anticancer activity” (Bioorg Med Chem Lett, 2009).

Molecules are shown by their SMILES.

Holding throughout (assay type): functional
Test [1] deals with HCT-15. In words: Cytotoxicity against human HCT15 cells by SRB assay. A general note: In SRB staining, fixed cells bind dye roughly in proportion to their protein.
Test [2] deals with MDA-MB-231. In words: Cytotoxicity against human MDA-MB-231 cells by SRB assay.
Test [3] relates to NCI-H23. In words: Cytotoxicity against human NCI-H23 cells by SRB assay.
The subject of test [4] is NUGC-3. In words: Cytotoxicity against human NUGC3 cells by SRB assay.
The subject of test [5] is PC-3. In words: Cytotoxicity against human PC3 cells by SRB assay.
Test [6] relates to ACHN. In words: Cytotoxicity against human ACHN cells by SRB assay.
The test system of test [7] is HCT-15. In words: Cytotoxicity against human HCT15 cells at 10 uM by SRB assay. The procedure, abridged: (§1)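 Growth inhibition measured at one fixed test concentration by sulforhodamine B assay. Cells were kept in RPMI 1640 plus 5% fetal bovine serum at 37 °C under humidified 5% CO₂. Adriamycin served as positive control. Results are given as […] of cancer cell growth.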

Test [8] relates to MDA-MB-231. In words: Cytotoxicity against human MDA-MB-231 cells at 10 uM by SRB assay. The procedure, abridged:
as §1

For test [9], the system named is NCI-H23. In words: Cytotoxicity against human NCI-H23 cells at 10 uM by SRB assay. The procedure, abridged: as §1
For test [10], the system named is PC-3. In words: Cytotoxicity against human PC3 cells at 10 uM by SRB assay. The procedure, abridged:
as §1

For `COc1cccc2c1C(=O)c1c(O)c3c(c(O)c1C2=O)C[C@@](O)(C(=O)CO)C[C@@H]3O[C@H]1C[C@H](N)[C@H](O)[C@H](C)O1` [DOXORUBICIN], the GI50 in [1] was determined as 1640 nM; in [2] it was 610 nM; in [3], 510 nM; in [4], 250 nM; in test [5] it was 730 nM; in test [6], 410 nM.
`CCc1ccc(Cn2cc(-c3cn([C@H]4C[C@H](OC(C)=O)[C@@H](COC(C)=O)O4)c(=O)[nH]c3=O)nn2)cc1`: the growth, % of control at 10 µM in test [7] is 88%; in test [8] it was 97.7%; in test [9], 77.2%; in [10] it was 91.2%.
With `CCc1ccc(-c2cc(-c3cn([C@H]4C[C@H](OC(C)=O)[C@@H](COC(C)=O)O4)c(=O)[nH]c3=O)on2)cc1`, the growth, % of control at 10 µM in test [7] worked out at 92.2%; in [8] it was 97.4%; in [9], 92.7%; in [10], 62.8%.
The like results for `CCCCc1ccc(-c2cc(-c3cn([C@H]4C[C@H](OC(C)=O)[C@@H](COC(C)=O)O4)c(=O)[nH]c3=O)on2)cc1` were, in that order, 71.4%, 72.2%, 97.4% and 30.4%.
For `CC(=O)OC[C@H]1O[C@@H](n2cc(-c3cc(-c4ccccc4)no3)c(=O)[nH]c2=O)C[C@@H]1OC(C)=O`, the growth, % of control at 10 µM in test [7] came to 92.2%; in test [8], 95%; in test [9], 91.4%; in test [10], 85.5%.
In the same order, the values of `CC(=O)OC[C@H]1O[C@@H](n2cc(-c3cn(Cc4ccc(C(C)C)cc4)nn3)c(=O)[nH]c2=O)C[C@@H]1OC(C)=O` are 96.5%, 98.1%, 86.7% and 91.3%.
In the same order, the values of `CC(=O)OC[C@H]1O[C@@H](n2cc(-c3cn(Cc4ccccc4)nn3)c(=O)[nH]c2=O)C[C@@H]1OC(C)=O` are 92.3%, 102%, 98.2% and 92.1%.
In the same order, the values of `CCCc1cc(-c2cn([C@H]3C[C@H](OC(C)=O)[C@@H](COC(C)=O)O3)c(=O)[nH]c2=O)on1` are 98.8%, 102%, 96.9% and 88.1%.
Consider `CC(=O)OC[C@H]1O[C@@H](n2cc(-c3cc(C)no3)c(=O)[nH]c2=O)C[C@@H]1OC(C)=O`, for which the growth, % of control at 10 µM in [7] was found to be 102%; in test [8], 106%; in [9], 101%; in test [10] it was 92.4%.
The like results for `CCCCCCCCc1cc(-c2cn([C@H]3C[C@H](O)[C@@H](CO)O3)c(=O)[nH]c2=O)on1` were, in that order, 88.2%, 96.7%, 120% and 77.3%.
The like results for `O=c1[nH]c(=O)n([C@H]2C[C@H](O)[C@@H](CO)O2)cc1-c1cn(Cc2ccccc2)nn1` were, in that order, 88.3%, 103%, 97.5% and 92.1%.
In the same order, the values of `CC(C)(C)c1ccc(-c2cc(-c3cn([C@H]4C[C@H](O)[C@@H](CO)O4)c(=O)[nH]c3=O)on2)cc1` are 79.8%, 102%, 98.9% and 87.9%.
In the case of `CCCCCc1cc(-c2cn([C@H]3C[C@H](OC(C)=O)[C@@H](COC(C)=O)O3)c(=O)[nH]c2=O)on1`, the growth, % of control at 10 µM in [7] stood at 98.7%; in test [8], 91.5%; in test [9], 88.9%; in test [10], 93.9%.
Turning to `CC(=O)OC[C@H]1O[C@@H](n2cc(-c3cc(-c4ccc(C(C)C)cc4)no3)c(=O)[nH]c2=O)C[C@@H]1OC(C)=O`, the growth, % of control at 10 µM turned out to be 80.9% in [7], 83.2% in [8], 108% in [9] and 50.3% in test [10].
In the case of `CC(=O)OC[C@H]1O[C@@H](n2cc(-c3cn(Cc4ccc(C(C)(C)C)cc4)nn3)c(=O)[nH]c2=O)C[C@@H]1OC(C)=O`, the growth, % of control at 10 µM in test [7] came to 94.2%; in test [8], 105%; in test [9], 106%; in test [10] it was 90.4%.
The like results for `CC(C)(C)c1ccc(Cn2cc(-c3cn([C@H]4C[C@H](O)[C@@H](CO)O4)c(=O)[nH]c3=O)nn2)cc1` were, in that order, 96.9%, 106%, 95% and 92.3%.
The like results for `CC(=O)OC[C@H]1O[C@@H](n2cc(-c3cc(-c4ccc(C(C)(C)C)cc4)no3)c(=O)[nH]c2=O)C[C@@H]1OC(C)=O` were, in that order, 53.8%, 69.3%, 112% and 27.5%.

As a reminder, the GI50 is the concentration at which growth is held to half of that of the control.
